Numbered stars: 1 amine (or outer) side, 2 acyl side, 3 side chain; on linkers, the order of the positions; unused ones are H or OH. Square brackets hold non-standard residues; d marks the D form. Peptide text beside a SMILES is read from it. * marks the point of attachment. Phe(4-NO2) = N[C@@H](Cc1ccc([N+](=O)[O-])cc1)C(=O)O; Tyr(Nα-amidino) = N=C(N)N[C@@H](Cc1ccc(O)cc1)C(=O)*; X1 = O=C([C@@H](CSS(=O)(=O)O)N[*:1])[*:2]; X3 = O=C([C@@H](CCS(=O)(=O)O)N[*:1])[*:2]; X2 = C[S+](C)CC[C@@H](N[*:1])C(=O)[*:2]
Key:
Assay type in all cases: functional
Mus musculus [1] = experiment: In vivo inhibition of Acetic acid-induced writhing in mice (sc)
Procedure, shortened: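 Male TFW Tuck mice, five to six per group; acetic acid (0.6%) ip, 25 mL kg⁻¹; writhes counted for 5 min from 15 min after irritant. Compounds sc, 10 mL kg⁻¹. ED50 = dose giving 50% fewer writhes than vehicle, by linear regression.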

Mus musculus [2] = species on record: Mus musculus; experiment: Effective dose was measured in hot plate test.
Procedure, shortened: (§1)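 Male CFLP mice (Hacking and Churchill), groups of five to six, placed on copper plate at 55 °C; endpoint paw licking/shaking or jumping, 30-s cut-off. Drugs sc, 10 mL kg⁻¹. ED50 = dose doubling response latency vs vehicle, by parallel-line probit analysis.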

Cavia porcellus = species on record: Cavia porcellus; experiment: In vitro opioid activity of compound in the GPI (guinea pig ileum) by determination of inhibition of electrically induced contractions
Procedure, shortened: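 Terminal ileum segments from 300-350 g guinea pigs in 20-mL bath, 1-g tension, Krebs' bicarbonate gassed 95% O2/5% CO2. Coaxial stimulation 0.1 Hz, 0.5 ms, supramaximal voltage; isotonic recording of contractions. Dose-response curves with 15-min washout between doses; opioid nature checked by reversal with naloxone (1 μg mL⁻¹).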

Mus musculus [3] = experiment: In vivo inhibition of phenyl-1,4-benzoquinone(PBQ) -induced writhing in mice (sc)
Procedure, shortened: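 Female CD1 Charles River mice, groups of five to six; PBQ 2.5 mg kg⁻¹ ip (10 mL kg⁻¹). Drug or vehicle sc 30 min before PBQ; writhes (abdominal contractions/hind-limb extensions) counted 2.5 min starting 10 min post-PBQ. ED50 = dose halving writhes vs vehicle, from linear regression.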

[4] = Dose ratio in the presence / absence of N-methyl-nalorphine (11.5 mg/kg) in acetic acid (AA) writhing
Procedure, shortened: (§2)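 Male TFW Tuck mice, groups of five to six; acetic acid (0.6%) ip at 25 mL kg⁻¹; writhes counted 5 min starting 15 min post-irritant. N-methylnalorphine 11.5 mg kg⁻¹ ip 20 min before sc agonist (both 10 mL kg⁻¹). ED50 by linear regression (50% writhe reduction vs vehicle); dose ratio = shift of parallel regression lines with/without antagonist.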

Mus musculus [5] = experiment: Effective dose was measured in hot plate test; no effect 25 mg/kg; procedure, shortened: as §1
[6] = Dose ratio in the presence/absence of N-methyl-nalorphine (11.5 mg/kg) in acetic acid (AA) writhing; procedure, shortened: as §2

SMILES | ED50 (Mus musculus [1]) [mg/kg] | ED50 (Mus musculus [2]) [mg/kg] | IC50 for inhibition of electrically induced contractions (Cavia porcellus) [nM] | ED50 (Mus musculus [3]) [mg/kg] | Ratio [4] | ED50 at 25 mg/kg (Mus musculus [5]) [mg/kg] | Ratio [6]
N=C(N)N[C@@H](Cc1ccc(O)cc1)C(=O)N[C@H](CCC(=O)O)C(=O)NCC(=O)N[C@@H](Cc1ccc([N+](=O)[O-])cc1)C(=O)N1CCC[C@H]1C(N)=O | 0.5 | 5.3 | 414 | 0.3 | 1.2 | – | –
Cl.NC(=O)[C@@H]1CCCN1C(=O)[C@H](Cc1ccc([N+](=O)[O-])cc1)NC(=O)CNC(=O)[C@@H](CCS(=O)(=O)O)NC(=O)[C@@H](N)Cc1ccc(O)cc1 (H-Y[X3]G[Phe(4-NO2)]P-NH2) | 3.5 | 18.6 | 807 | 3.1 | 4.2 | – | –
N=C(N)NCCC[C@@H](NC(=O)[C@H](Cc1ccc(O)cc1)NC(=N)N)C(=O)NCC(=O)N[C@@H](Cc1ccc([N+](=O)[O-])cc1)C(=O)N1CCC[C@H]1C(N)=O ({Tyr(Nα-amidino)}-[dR]G[Phe(4-NO2)]P-NH2) | 0.8 | – | 420 | 1.3 | 4.6 | 25 | –
NC(=O)[C@@H]1CCCN1C(=O)[C@H](Cc1ccc([N+](=O)[O-])cc1)NC(=O)CNC(=O)[C@@H](CSCCS(=O)(=O)[O-])NC(=O)[C@@H](N)Cc1ccc(O)cc1.[Na+] | 0.1 | – | 3.6 | – | 4 | – | –
NC(=O)[C@@H]1CCCN1C(=O)[C@H](Cc1ccc([N+](=O)[O-])cc1)NC(=O)CNC(=O)[C@@H](CCCN=C(N)N)NC(=O)[C@@H](N)Cc1ccc(O)cc1 | 5.7 | 35 | 132 | 4.9 | 5.5 | – | –
CN1CC[C@]23c4c5ccc(O)c4O[C@H]2[C@@H](O)C=C[C@H]3[C@H]1C5 [MORPHINE] | 0.5 | – | – | – | – | – | –
NC(=O)[C@@H]1CCCN1C(=O)[C@H](Cc1ccc([N+](=O)[O-])cc1)NC(=O)CNC(=O)[C@@H](CSS(=O)(=O)O)NC(=O)[C@@H](N)Cc1ccc(O)cc1 (H-Y[X1]G[Phe(4-NO2)]P-NH2) | 0.5 | 9.7 | 7.5 | 0.4 | 3.9 | – | –
Cl.NC(=O)[C@@H]1CCCN1C(=O)[C@H](Cc1ccc([N+](=O)[O-])cc1)NC(=O)CNC(=O)[C@@H](CS(=O)(=O)O)NC(=O)[C@@H](N)Cc1ccc(O)cc1 | 5.9 | 19 | 89.4 | – | – | – | –
NC(=O)[C@@H]1CCCN1C(=O)[C@H](Cc1ccc([N+](=O)[O-])cc1)NC(=O)CNC(=O)[C@@H](CCC(=O)O)NC(=O)[C@@H](N)Cc1ccc(O)cc1 | 1.4 | 7.6 | 9 | 3 | 5.5 | – | –
CSCC[C@H](NC(=O)[C@@H](N)Cc1ccc(O)cc1)C(=O)NCC(=O)N[C@@H](Cc1ccc([N+](=O)[O-])cc1)C(=O)N1CCC[C@H]1C(N)=O (H-YMG[Phe(4-NO2)]P-NH2) | 0.1 | 1.6 | 1.8 | 0.4 | 1.2 | – | –
C[S+](C)CC[C@@H](NC(=O)[C@@H](N)Cc1ccc(O)cc1)C(=O)NCC(=O)N[C@@H](Cc1ccc([N+](=O)[O-])cc1)C(=O)N1CCC[C@H]1C(N)=O.Cl.Cl (H-Y[X2]G[Phe(4-NO2)]P-NH2) | 8.1 | – | 61.2 | 3.1 | – | – | 3.3
C[S+](C)CC[C@@H](NC(=O)[C@H](Cc1ccc(O)cc1)N=C(N)N)C(=O)NCC(=O)N[C@@H](Cc1ccc([N+](=O)[O-])cc1)C(=O)N1CCC[C@H]1C(N)=O.Cl.Cl | 0.5 | 10.9 | 525 | 1.1 | 4.2 | – | –

From ChEMBL document CHEMBL1124114, “Peripherally acting enkephalin analogues. 1. Polar pentapeptides” (J Med Chem, 1988)
